One assay deals with M9-ENL1 cells. Nature of the assay: Cell viability of M9-ENL1 cells, Annexin V / 7-AAD flow cytometry. Particulars: 20 μM, 24 h. Type of assay: cell-based, human. A general note: Flow cytometry measures light scatter and fluorescence of single cells or particles in a stream.
The target in assay [1] is T1, P450BM3 variant V-H10(R47C,A87I) (Priestia megaterium, UniProt P14779, A181T/A185V/A198V/A291V/E253G/F206C/F88I/H237Q/L354V/P143S/R256S/R48C/S227R/T176I/V79N).
T1 sequence (P14779 1-1049 R48C/V79N/F88I/P143S/T176I/A181T/A185V/A198V/F206C/S227R/H237Q/E253G/R256S/A291V/L354V): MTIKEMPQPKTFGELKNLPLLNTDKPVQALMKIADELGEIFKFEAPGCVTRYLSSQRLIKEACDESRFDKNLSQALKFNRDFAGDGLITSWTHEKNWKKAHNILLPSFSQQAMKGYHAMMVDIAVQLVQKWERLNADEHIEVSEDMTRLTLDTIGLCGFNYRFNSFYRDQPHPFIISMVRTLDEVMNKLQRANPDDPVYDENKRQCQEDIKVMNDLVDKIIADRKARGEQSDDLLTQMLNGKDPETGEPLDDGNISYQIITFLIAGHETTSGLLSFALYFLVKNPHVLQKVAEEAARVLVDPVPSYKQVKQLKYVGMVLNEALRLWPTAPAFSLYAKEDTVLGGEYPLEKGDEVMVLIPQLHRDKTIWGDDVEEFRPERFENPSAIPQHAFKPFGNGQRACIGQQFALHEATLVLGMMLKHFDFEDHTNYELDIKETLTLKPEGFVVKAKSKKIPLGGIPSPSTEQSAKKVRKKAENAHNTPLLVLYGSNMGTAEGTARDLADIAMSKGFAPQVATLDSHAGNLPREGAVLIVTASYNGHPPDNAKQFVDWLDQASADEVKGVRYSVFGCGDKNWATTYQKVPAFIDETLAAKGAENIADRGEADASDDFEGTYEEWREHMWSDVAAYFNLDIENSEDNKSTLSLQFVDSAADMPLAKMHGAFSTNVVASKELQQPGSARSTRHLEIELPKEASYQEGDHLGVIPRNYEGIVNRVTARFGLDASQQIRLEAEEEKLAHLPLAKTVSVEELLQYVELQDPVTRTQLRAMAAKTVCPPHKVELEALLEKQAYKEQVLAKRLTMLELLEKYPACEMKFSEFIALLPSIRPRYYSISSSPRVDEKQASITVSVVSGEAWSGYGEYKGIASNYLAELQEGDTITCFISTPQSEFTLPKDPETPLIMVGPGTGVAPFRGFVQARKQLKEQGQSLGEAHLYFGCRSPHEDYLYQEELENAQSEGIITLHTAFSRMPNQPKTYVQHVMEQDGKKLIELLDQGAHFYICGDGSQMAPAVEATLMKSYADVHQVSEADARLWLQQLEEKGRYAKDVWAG
Put plainly: Heme spin shift binding of MCL to P450 variant V-H10. More on the design: species or system Bacillus megaterium. The procedure, abridged:
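Purified P450 (3 μM) in 50 mM or 1 M potassium phosphate, pH 8.0, titrated with test compound (5–2000 μM) from a 50 mM ethanol stock. Difference spectra (350–500 nm) were recorded at each step. Absorbance change at 390/420 nm (high/low spin) was fitted to a 1:1 binding model for KD. At least triplicate, room temperature.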

Usually Kd stands for the equilibrium constant for the complex coming apart. For the compound `C=C1C(=O)O[C@H]2[C@H]1CCC(C)=C1CC[C@@](C)(O)[C@@H]12` [MCL, micheliolide], the “reduction in cell viability” value in the assay on M9-ENL1 cells was determined as 50%. Further, the Kd in assay [1] (50 mM KPi pH 8.0, room temperature) was found to be 365 ± 53 µM; in assay [1] (1 M KPi buffer (pH 8.0)), 128 µM.

(Values after paper PMC8161485 (ACS Central Science, 2021).)
